Data as given in ChEMBL document CHEMBL3098122, “Synthesis, biological activity and structure-activity relationships of new benzoic acid-based protein tyrosine phosphatase inhibitors endowed with insulinomimetic effects in mouse C2C12 skeletal muscle cells” (Eur J Med Chem, 2014).
Calls of active or inactive are those of the source. No cut-off for these calls is given here.

What was measured:
[1] = target: T1, Tyrosine-protein phosphatase non-receptor type 1 (Mus musculus) (UniProt P35821); experiment: Inhibition of PTP1B in mouse C2C12 cells assessed as increase of 2-deoxy-D-1,2-[3H]-glucose at 25 uM after 90 mins by beta-scintillation counting; format: cell-based
T1 sequence (whole entry): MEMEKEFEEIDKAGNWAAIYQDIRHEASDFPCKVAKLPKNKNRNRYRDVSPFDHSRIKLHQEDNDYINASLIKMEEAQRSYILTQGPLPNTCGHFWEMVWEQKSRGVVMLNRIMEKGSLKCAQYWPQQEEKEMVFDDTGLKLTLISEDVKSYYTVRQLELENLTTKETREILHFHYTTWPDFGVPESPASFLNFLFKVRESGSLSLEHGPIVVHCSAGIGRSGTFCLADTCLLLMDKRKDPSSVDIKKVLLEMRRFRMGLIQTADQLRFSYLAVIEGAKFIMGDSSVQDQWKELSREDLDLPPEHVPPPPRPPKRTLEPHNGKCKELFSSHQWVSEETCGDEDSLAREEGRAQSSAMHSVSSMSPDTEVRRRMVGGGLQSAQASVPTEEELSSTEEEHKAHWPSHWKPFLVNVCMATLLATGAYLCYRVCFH
Outline: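 Serum-starved differentiated C2C12 myotubes treated 90 min with 25 µM compound (1.2% DMSO) or 30 min with 10 nM insulin, then 0.1 µCi 2-deoxy-D-[1,2-3H]glucose in Ringer-Hepes for 15 min at 37 °C; cold PBS wash, 0.2 M NaOH lysis, scintillation counting normalized to Bradford protein; three replicates.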

[2] = target: T2, Tyrosine-protein phosphatase non-receptor type 2 (Homo sapiens, UniProt P17706); experiment: Inhibition of TC-PTP (unknown origin) purchased from New England Biolabs using p-nitrophenylphosphate as substrate
T2 sequence (P17706 whole entry): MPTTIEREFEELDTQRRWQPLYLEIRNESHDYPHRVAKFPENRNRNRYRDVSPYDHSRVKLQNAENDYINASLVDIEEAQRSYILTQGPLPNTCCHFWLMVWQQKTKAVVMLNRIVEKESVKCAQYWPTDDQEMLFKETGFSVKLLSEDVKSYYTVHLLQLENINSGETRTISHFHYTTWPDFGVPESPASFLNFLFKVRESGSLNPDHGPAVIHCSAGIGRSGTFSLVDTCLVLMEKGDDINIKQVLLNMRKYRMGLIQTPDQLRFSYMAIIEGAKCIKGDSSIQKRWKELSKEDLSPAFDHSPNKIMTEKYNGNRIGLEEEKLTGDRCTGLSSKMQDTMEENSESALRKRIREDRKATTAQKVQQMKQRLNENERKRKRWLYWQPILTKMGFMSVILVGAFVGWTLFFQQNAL

[3] = species on record: Homo sapiens; experiment: Selectivity ratio of IC50 for TC-PTP (unknown origin) to IC50 for human recombinant PTP1B
Outline: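 Commercial T-cell PTP assayed on p-nitrophenylphosphate at 37 °C, pH 7.0 β,β-dimethylglutarate buffer with 1 mM EDTA and 5 mM DTT; stopped with 1 M KOH, absorbance at 400 nm; IC50 from ratio of activity with and without inhibitor versus inhibitor concentration. Ratio lines pair this with recombinant human PTP1B measured the same way.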

[4] = target: T1, Tyrosine-protein phosphatase non-receptor type 1 (Mus musculus); experiment: Inhibition of PTP1B in mouse C2C12 cells assessed as increase of insulin receptor beta phosphorylation at 25 uM after 90 mins; format: cell-based
Outline: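 Differentiated, 20 h serum-starved C2C12 myotubes exposed to 25 µM compound (DMSO 1.2% final) for 90 min at 37 °C, insulin 10 nM 30 min as positive control; lysates run on SDS-PAGE, Western blot for phospho-insulin receptor β with actin loading control, densitometry; three replicates, p<0.05 versus control.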

[5] = target: T3, Tyrosine-protein phosphatase non-receptor type 1 (Homo sapiens) (UniProt P18031); experiment: Reversible inhibition of human recombinant PTP1B expressed in Escherichia coli TB1 using p-nitrophenylphosphate as substrate assessed as residual activity at 25 times IC50 after 1 hr measured after 400 fold dilution
T3 sequence (whole entry): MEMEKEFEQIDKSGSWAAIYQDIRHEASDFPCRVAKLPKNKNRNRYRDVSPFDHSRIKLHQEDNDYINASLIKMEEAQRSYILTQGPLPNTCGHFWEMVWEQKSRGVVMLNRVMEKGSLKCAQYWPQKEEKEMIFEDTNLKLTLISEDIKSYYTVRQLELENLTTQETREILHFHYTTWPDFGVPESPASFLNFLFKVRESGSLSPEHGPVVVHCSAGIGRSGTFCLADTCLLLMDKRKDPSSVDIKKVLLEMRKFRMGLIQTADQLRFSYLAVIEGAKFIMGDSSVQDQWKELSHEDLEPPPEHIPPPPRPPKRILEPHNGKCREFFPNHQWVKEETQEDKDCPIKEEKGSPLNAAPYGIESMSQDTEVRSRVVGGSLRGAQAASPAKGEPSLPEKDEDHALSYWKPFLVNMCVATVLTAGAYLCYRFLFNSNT
Outline: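 Reversibility: PTP1B preincubated 1 h at 37 °C with at least 25-fold […], DMSO in controls; mixture then diluted 400-fold in assay buffer and residual activity measured on p-nitrophenylphosphate; three replicates, mean ± SE.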

[6] = species on record: Homo sapiens; experiment: Selectivity ratio of IC50 for human recombinant LMW-PTP IF1 to IC50 for human recombinant PTP1B
[7] = target: T4, Low molecular weight phosphotyrosine protein phosphatase (Homo sapiens, UniProt P24666); experiment: Inhibition of human recombinant LMW-PTP IF1 expressed in Escherichia coli TB1 using p-nitrophenylphosphate as substrate
T4 sequence (P24666 whole entry): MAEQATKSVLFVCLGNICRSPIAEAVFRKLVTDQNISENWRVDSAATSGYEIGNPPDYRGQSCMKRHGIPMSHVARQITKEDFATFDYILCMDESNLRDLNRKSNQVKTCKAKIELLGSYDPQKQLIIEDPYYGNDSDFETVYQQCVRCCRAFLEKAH

[8] = target: T5, Tyrosine-protein phosphatase non-receptor type 1 (Homo sapiens, UniProt P18031); experiment: Inhibition of human recombinant PTP1B expressed in Escherichia coli TB1 using p-nitrophenylphosphate as substrate
T5 sequence (P18031 whole entry): T3 sequence (whole entry)

[9] = target: T5, Tyrosine-protein phosphatase non-receptor type 1; experiment: Noncompetitive inhibition of human recombinant PTP1B expressed in Escherichia coli TB1 using p-nitrophenylphosphate as substrate by Double reciprocal plot analysis
Outline: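 PTP1B (human, GST fusion from pGEX-2T in E. coli TB1, thrombin-cleaved, gel-filtered) assayed at 37 °C, pH 7.0 β,β-dimethylglutarate buffer with 1 mM EDTA and 5 mM DTT, p-nitrophenylphosphate at seven final concentrations (0.5–25 mM) with increasing inhibitor; KOH-stopped, A400. Inhibition type from double reciprocal plots; Ki from apparent Km vs inhibitor concentration; triplicate initial rates.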

[10] = target: T4, Low molecular weight phosphotyrosine protein phosphatase; experiment: Inhibition of human recombinant LMW-PTP IF2 expressed in Escherichia coli TB1 using p-nitrophenylphosphate as substrate
[11] = Cytotoxicity against mouse C2C12 cells expressing PTP1B, TC-PTP, LMW-PTP and insulin receptor assessed as cell viability after 2 hrs by MTT assay; format: cell-based; parameters: concentration or dose not given beside the values; conditions: read-out: Activity
Outline: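 C2C12 myoblasts differentiated 4 days in DMEM with 2% horse serum, serum-starved 20 h; myotubes then given MTT (0.5 mg/ml final) for 2 h at 37 °C, lysed in DMSO, formazan read at 570 nm; three replicates relative to control.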

[12] = species on record: Homo sapiens; experiment: Selectivity ratio of IC50 for human recombinant LMW-PTP IF2 to IC50 for human recombinant PTP1B
[13] = species on record: Homo sapiens; experiment: Selectivity ratio of IC50 for human recombinant LMW-PTP IF2 to IC50 for human recombinant LMW-PTP IF1

**Q.** With `COc1cc(/C=C2\SC(=O)N(Cc3ccc(C(=O)O)cc3)C2=O)ccc1OCCc1ccccc1` as the molecule, how does the inhibition [1] read?
**A.** Active

**Q.** And the IC50 [2]?
**A.** 3.5 µM

**Q.** What about the Ratio IC50 [3] of the same molecule?
**A.** 2

**Q.** What about the inhibition [4] of the same molecule?
**A.** Active

**Q.** And the Activity [5]?
**A.** 80%

**Q.** And the Ratio IC50 [6]?
**A.** > 2

**Q.** And the IC50 [7]?
**A.** 10.8 µM

**Q.** What about the IC50 [8] of the same molecule?
**A.** 1.1 µM

**Q.** What about the Ki [9] of the same molecule?
**A.** 1.4 µM

**Q.** And the IC50 [10]?
**A.** > 50 µM

**Q.** What about the viability at 2 h [11] of the same molecule?
**A.** ≥ 80%

**Q.** And the Ratio IC50 [12]?
**A.** > 2

**Q.** What about the Ratio IC50 [13] of the same molecule?
**A.** > 2
